Usually IC50 stands for the concentration at which inhibition is half-maximal. A higher IC50 goes with weaker potency in that assay. What is called Ki is a measure of affinity in units of concentration, obtained from inhibition or displacement. High values mean lower affinity, low ones higher affinity.

The record followed here is ChEMBL document CHEMBL1137397, “Identification of selective, nonpeptidic nitrile inhibitors of cathepsin s using the substrate activity screening method” (J Med Chem, 2006).

Assay [1] has as its target T1, Cathepsin K (Homo sapiens, UniProt P43235).
T1 sequence (P43235 whole entry): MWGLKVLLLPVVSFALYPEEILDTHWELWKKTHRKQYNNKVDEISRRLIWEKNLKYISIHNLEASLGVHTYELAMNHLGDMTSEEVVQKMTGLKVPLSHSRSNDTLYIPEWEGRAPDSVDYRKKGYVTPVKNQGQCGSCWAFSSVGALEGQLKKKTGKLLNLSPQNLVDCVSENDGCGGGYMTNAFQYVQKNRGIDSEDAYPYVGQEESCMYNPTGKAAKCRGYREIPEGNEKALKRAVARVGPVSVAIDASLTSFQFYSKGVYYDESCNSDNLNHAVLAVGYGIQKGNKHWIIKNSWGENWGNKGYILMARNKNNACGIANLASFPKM
In words: Inhibition of cathepsin K. The essentials: (§1)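 Cathepsins B (2 nM), K (10 nM) or L (0.03 nM) in pH 6.1 phosphate/NaCl/DTT/EDTA/Tween-20 buffer. Preincubated 5 min at 37 °C with five inhibitor levels (10-90% inhibition), in duplicate. Cbz-Phe-Arg-AMC added at 5 and 2.5 µM (B, K) or 0.6 and 0.3 µM (L). AMC read at ex 355/em 450 nm for 5 min. Ki by Dixon plot.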

In assay [2] the target is Procathepsin L (Homo sapiens, UniProt P07711). In words: Inhibition of cathepsin L. The essentials: as §1
Procathepsin L, sequence (P07711 whole entry): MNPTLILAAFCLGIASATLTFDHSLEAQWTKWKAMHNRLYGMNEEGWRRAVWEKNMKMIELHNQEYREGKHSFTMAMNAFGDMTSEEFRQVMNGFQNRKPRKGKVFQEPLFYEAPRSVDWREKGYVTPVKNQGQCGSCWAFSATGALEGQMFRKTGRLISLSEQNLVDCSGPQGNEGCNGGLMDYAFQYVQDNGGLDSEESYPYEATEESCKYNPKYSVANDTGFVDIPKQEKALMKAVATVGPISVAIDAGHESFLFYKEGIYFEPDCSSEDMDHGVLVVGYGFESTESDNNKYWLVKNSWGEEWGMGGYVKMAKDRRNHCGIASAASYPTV
For assay [3], the target named is Cathepsin S (Homo sapiens, UniProt P25774). Nature of the assay: Inhibition of cathepsin S. The essentials: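 Cathepsin S at 0.6 nM in pH 6.1 100 mM sodium phosphate with 100 mM NaCl, 1 mM DTT, 1 mM EDTA and 0.001% Tween-20. Enzyme preincubated 5 min at 37 °C with five inhibitor concentrations (10-90% inhibition), in duplicate. Cbz-Leu-Arg-AMC added at 5 and 2.5 µM, then AMC read (ex 355/em 450 nm) over 5 min. Ki by Dixon method.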
Cathepsin S, sequence (P25774 whole entry): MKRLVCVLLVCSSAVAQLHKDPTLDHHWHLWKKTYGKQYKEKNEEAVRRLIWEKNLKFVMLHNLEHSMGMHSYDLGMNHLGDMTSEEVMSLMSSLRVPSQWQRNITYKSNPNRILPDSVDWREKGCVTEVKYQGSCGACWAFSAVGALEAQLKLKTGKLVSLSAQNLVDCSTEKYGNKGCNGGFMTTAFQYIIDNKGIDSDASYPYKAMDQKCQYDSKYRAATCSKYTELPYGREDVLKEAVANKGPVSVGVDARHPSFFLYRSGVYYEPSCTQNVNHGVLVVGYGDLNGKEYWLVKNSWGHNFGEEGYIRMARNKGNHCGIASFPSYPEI

Assay [4] has as its target Cathepsin B (Homo sapiens, UniProt P07858). Nature of the assay: Inhibition of cathepsin B. In outline:
as §1

For the compound `CCCC[C@@H](C#N)n1cc([C@@](C)(NC(=O)c2ccsc2)C2CCC(C)CC2)nn1` (stereo not given in full), the IC50 in assay [1] and in assay [2] was above 15 µM throughout. For the same compound, the Ki in assay [1] is above 15 µM; in assay [2] it was above 15 µM; in assay [3], 0.015 µM.

Regarding `CCCC[C@@H](C#N)n1cc([C@@](C)(NC(=O)c2ccsc2)C(C)C)nn1`, the IC50 in assay [4] and in assay [2] was above 10 µM in each case. Besides, the inhibition constant Ki is above 10 µM in assay [4], 0.43 µM in assay [1], above 10 µM in assay [2] and 0.42 µM in assay [3].

With `CCCC[C@@H](C#N)n1cc([C@@](C)(NC(=O)c2ccccc2)C2CCCCC2)nn1`, the IC50 in assay [4], in assay [1] and in assay [2] was above 10 µM in each case. Also, the inhibition constant (Ki) in assay [4] was above 10 µM; in assay [1], above 10 µM; in assay [2] it was above 10 µM; in assay [3] it was 0.2 µM.

As to `CCCC[C@@H](C#N)n1cc([C@@](C)(NC(=O)c2ccccc2)C(C)C)nn1`, the half-maximal inhibitory concentration (IC50) in assay [4] and in assay [2] was above 10 µM throughout. In addition, the inhibition constant Ki in assay [4] is above 10 µM; in assay [1] it was 0.88 µM; in assay [2], above 10 µM; in assay [3] it was 1.2 µM.

On to `CCCC[C@@H](C#N)n1cc([C@@](C)(NC(=O)c2ccsc2)C2CCCCC2)nn1`, for which the IC50 in assay [4] and in assay [2] was above 10 µM each time. Further, the Ki in assay [4] is above 10 µM; in assay [1], 1.7 µM; in assay [2], above 10 µM; in assay [3] it was 0.018 µM.
